Experiments:
[1] = test system: Brassica rapa subsp. oleifera; test: Herbicidal activity against Brassica rapa subsp. oleifera assessed as inhibition of fresh weed plant weight at 187.5 g/ha using pre-emergence treatment protocol; assay type: functional
[2] = test system: Brassica rapa subsp. oleifera; test: Herbicidal activity against Brassica rapa subsp. oleifera assessed as inhibition of fresh weed plant weight at 45 g/ha using pre-emergence treatment protocol; assay type: functional
Digitaria sanguinalis [3] = test: Herbicidal activity against Digitaria sanguinalis (hairy crabgrass) assessed as inhibition of fresh weed plant weight at 187.5 g/ha using pre-emergence treatment protocol; assay type: functional
Amaranthus retroflexus [4] = test: Herbicidal activity against Amaranthus retroflexus assessed as inhibition of fresh weed plant weight at 187.5 g/ha using pre-emergence treatment protocol; assay type: functional
Echinochloa crus-galli [5] = test: Herbicidal activity against Echinochloa crus-galli (barnyard grass) assessed as inhibition of fresh weed plant weight at 93.75 g/ha using pre-emergence treatment protocol; assay type: functional
Echinochloa crus-galli [6] = test: Herbicidal activity against Echinochloa crus-galli (barnyard grass) assessed as inhibition of fresh weed plant weight at 187.5 g/ha using pre-emergence treatment protocol; assay type: functional
Procedure, shortened: (§1)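 Test compounds made up as emulsions by dissolving in 100 µL N,N-dimethylformamide, then adding a little Tween 20 and water. For post-emergence, weed seedlings at one leaf and one stem were sprayed at the same rates as the pre-emergence test. Fresh weight was recorded 15 days after treatment and expressed as percent inhibition versus controls. All treatments were run in triplicate.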

Echinochloa crus-galli [7] = test: Herbicidal activity against Echinochloa crus-galli (barnyard grass) assessed as inhibition of fresh weed plant weight at 22.5 g/ha using pre-emergence treatment protocol; assay type: functional; procedure, shortened: as §1
Amaranthus retroflexus [8] = test: Herbicidal activity against Amaranthus retroflexus assessed as inhibition of fresh weed plant weight at 45 g/ha using pre-emergence treatment protocol; assay type: functional
Echinochloa crus-galli [9] = test: Herbicidal activity against Echinochloa crus-galli (barnyard grass) assessed as inhibition of fresh weed plant weight at 45 g/ha using pre-emergence treatment protocol; assay type: functional
[10] = test system: Brassica rapa subsp. oleifera; test: Herbicidal activity against Brassica rapa subsp. oleifera assessed as inhibition of fresh weed plant weight at 22.5 g/ha using pre-emergence treatment protocol; assay type: functional
Digitaria sanguinalis [11] = test: Herbicidal activity against Digitaria sanguinalis (hairy crabgrass) assessed as inhibition of fresh weed plant weight at 45 g/ha using pre-emergence treatment protocol; assay type: functional
Amaranthus retroflexus [12] = test: Herbicidal activity against Amaranthus retroflexus assessed as inhibition of fresh weed plant weight at 22.5 g/ha using pre-emergence treatment protocol; assay type: functional
Digitaria sanguinalis [13] = test: Herbicidal activity against Digitaria sanguinalis (hairy crabgrass) assessed as inhibition of fresh weed plant weight at 22.5 g/ha using pre-emergence treatment protocol; assay type: functional
[14] = molecular target: T1, Protoporphyrinogen IX oxidase (Zea mays, UniProt Q9M629); test: Inhibition of protoporphyrinogen oxidase in Zea mays (maize) seedlings leaves etioplasts using protoporphyrinogen IX incubated for 30 min by fluorescence spectroscopy
T1 sequence (Q9M629 whole entry): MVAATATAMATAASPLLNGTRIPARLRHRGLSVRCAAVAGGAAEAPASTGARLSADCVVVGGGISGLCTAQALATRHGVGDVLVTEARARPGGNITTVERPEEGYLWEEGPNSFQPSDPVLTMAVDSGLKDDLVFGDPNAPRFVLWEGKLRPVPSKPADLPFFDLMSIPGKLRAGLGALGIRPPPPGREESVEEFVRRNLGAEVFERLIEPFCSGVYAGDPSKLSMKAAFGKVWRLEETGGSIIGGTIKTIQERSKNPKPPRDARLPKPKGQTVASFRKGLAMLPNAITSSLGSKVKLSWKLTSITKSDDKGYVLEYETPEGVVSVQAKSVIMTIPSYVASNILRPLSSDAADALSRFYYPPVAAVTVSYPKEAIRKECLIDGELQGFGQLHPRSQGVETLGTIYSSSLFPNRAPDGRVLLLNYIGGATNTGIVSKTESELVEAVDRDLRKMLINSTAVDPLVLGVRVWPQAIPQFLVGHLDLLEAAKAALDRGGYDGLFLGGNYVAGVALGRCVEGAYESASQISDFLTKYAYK

Digitaria sanguinalis [15] = test: Herbicidal activity against Digitaria sanguinalis (hairy crabgrass) assessed as inhibition of fresh weed plant weight at 93.75 g/ha using pre-emergence treatment protocol; assay type: functional
Amaranthus retroflexus [16] = test: Herbicidal activity against Amaranthus retroflexus assessed as inhibition of fresh weed plant weight at 93.75 g/ha using pre-emergence treatment protocol; assay type: functional
[17] = test system: Brassica rapa subsp. oleifera; test: Herbicidal activity against Brassica rapa subsp. oleifera assessed as inhibition of fresh weed plant weight at 93.75 g/ha using pre-emergence treatment protocol; assay type: functional

Work on `C#CCN1C(=O)COc2cc(F)c(N3C(=O)C4=C(CCCC4)C3=O)cc21` [FLUMIOXAZIN] yielded an inhibition at 187.5 g/ha [1] of 100%, an inhibition at 45 g/ha [2] of 100% and an inhibition at 187.5 g/ha (Digitaria sanguinalis [3]) of 100%. The inhibition at 187.5 g/ha (Amaranthus retroflexus [4]) was 100%, the inhibition at 93.75 g/ha (Echinochloa crus-galli [5]) was 100% and the inhibition at 187.5 g/ha (Echinochloa crus-galli [6]) was 100%. The inhibition at 22.5 g/ha (Echinochloa crus-galli [7]) was 40.9%, the inhibition at 45 g/ha (Amaranthus retroflexus [8]) was 100% and the inhibition at 45 g/ha (Echinochloa crus-galli [9]) was 71.4%. For the same molecule, the inhibition at 22.5 g/ha [10] was 92.6%, the inhibition at 45 g/ha (Digitaria sanguinalis [11]) was 100% and the inhibition at 22.5 g/ha (Amaranthus retroflexus [12]) was 100%. The inhibition at 22.5 g/ha (Digitaria sanguinalis [13]) was 85.4%, the IC50 [14] was 3.24 nM and the inhibition at 93.75 g/ha (Digitaria sanguinalis [15]) was 100%. The inhibition at 93.75 g/ha (Amaranthus retroflexus [16]) was 100% and the inhibition at 93.75 g/ha [17] was 100%.
